A word on the IC50: it is the concentration needed to halve the response being measured.

This note sets out measurements from ChEMBL document CHEMBL1949612, “Design, synthesis, and functionalization of dimeric peptides targeting chemokine receptor CXCR4” (J Med Chem, 2011).

Each structure is given as a SMILES string. *1 amine or outer side, *2 acyl side, *3 side chain or, on linkers, in order; H or OH if unused. Where a SMILES comes first, the peptide text is derived from it. Bridges are numbered along the chain shown (N, C = ends). Roman numbers before positions name the chains, in order. [ ]: non-standard residue; d: D form. The star is where a group is joined. C16 diacid = O=C(O)CCCCCCCCCCCCCCC(=O)*; Sebacoyl = O=C(CCCCCCCCC(=O)[*:2])[*:1]; 2Nal = N[C@@H](Cc1ccc2ccccc2c1)C(=O)O; Suberoyl = O=C(CCCCCCC(=O)[*:2])[*:1]; Adipoyl = O=C(CCCCC(=O)[*:2])[*:1]; Glutaryl = O=C(CCCC(=O)[*:2])[*:1]; dNMeOrn = CN[C@H](CCCN)C(=O)O; Suc = O=C(CCC(=O)[*:2])[*:1]

Chain of C-X-C chemokine receptor type 4 (P61073 whole entry): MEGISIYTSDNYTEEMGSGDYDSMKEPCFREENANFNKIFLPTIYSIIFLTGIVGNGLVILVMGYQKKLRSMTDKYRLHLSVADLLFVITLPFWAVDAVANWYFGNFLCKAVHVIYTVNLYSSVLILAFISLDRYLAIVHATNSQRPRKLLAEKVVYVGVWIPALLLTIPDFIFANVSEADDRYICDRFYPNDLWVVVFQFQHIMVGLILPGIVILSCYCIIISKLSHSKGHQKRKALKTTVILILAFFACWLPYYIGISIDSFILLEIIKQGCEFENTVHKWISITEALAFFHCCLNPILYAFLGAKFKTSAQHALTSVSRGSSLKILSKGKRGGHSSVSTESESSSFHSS

In this assay the target is C-X-C chemokine receptor type 4 (Homo sapiens, UniProt P61073). As to the kind of experiment: Displacement of [125I]-CPCR4 from CXCR4 receptor in human Jurkat cells after 2 hrs by gamma counting. It is filed as cell-based. An outline of the steps:
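Whole Jurkat cells (400000 per tube) in PBS/0.2% BSA were incubated with ~0.1 nM (3.1 kBq) 125I-CPCR4 and test peptide at 10^-11 to 10^-5 M, shaken 2 h at RT. Nonspecific binding was taken with 1 μM unlabeled CPCR4. Cells were pelleted, washed twice with cold PBS, and bound activity was counted. Runs were done in triplicate, repeated 2–3 times. IC50 was fitted by nonlinear regression.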
(In general: Displacement assays read how much labelled ligand stays bound in the presence of the test substance.)
On to `CC(=O)NCCC[C@@H]1C(=O)N[C@@H](CCCNC(N)=O)C(=O)N[C@@H](Cc2ccc3ccccc3c2)C(=O)NCC(=O)N[C@H](Cc2ccc(O)cc2)C(=O)N1C`, for which the half-inhibitory concentration (IC50) was 1000 nM. That is a single-digit micromolar value. The result for `CN1C(=O)[C@@H](Cc2ccc(O)cc2)NC(=O)CNC(=O)[C@H](Cc2ccc3ccccc3c2)NC(=O)[C@H](CCCNC(=N)N)NC(=O)[C@H]1CCCN` reads 6 nM. In the case of `CC(=O)NCCC[C@@H]1C(=O)N[C@@H](CCCNC(=N)N)C(=O)N[C@@H](Cc2ccc3ccccc3c2)C(=O)NCC(=O)N[C@H](Cc2ccc(O)cc2)C(=O)N1C` it was 60 nM; in that of `CN1C(=O)[C@@H](Cc2ccc(O)cc2)NC(=O)CNC(=O)[C@H](Cc2ccc3ccccc3c2)NC(=O)[C@H](CCCN=C(N)N)NC(=O)[C@H]1CCCNC(=O)CCCC(=O)NCCC[C@@H]1C(=O)N[C@@H](CCCNC(N)=O)C(=O)N[C@@H](Cc2ccc3ccccc3c2)C(=O)NCC(=O)N[C@H](Cc2ccc(O)cc2)C(=O)N1C`, 19 nM.

In turn, `CN1C(=O)[C@@H](Cc2ccc(O)cc2)NC(=O)CNC(=O)[C@H](Cc2ccc3ccccc3c2)NC(=O)[C@H](CCCN=C(N)N)NC(=O)[C@H]1CCCNC(=O)CCCCCCCCCCCC(=O)NCCC[C@@H]1C(=O)N[C@@H](CCCNC(N)=O)C(=O)N[C@@H](Cc2ccc3ccccc3c2)C(=O)NCC(=O)N[C@H](Cc2ccc(O)cc2)C(=O)N1C` had an IC50 of 4 nM. The molecule `CN1C(=O)[C@@H](Cc2ccc(O)cc2)NC(=O)CNC(=O)[C@H](Cc2ccc3ccccc3c2)NC(=O)[C@H](CCCN=C(N)N)NC(=O)[C@H]1CCCNC(=O)CNC(=O)CC(=O)NCC(=O)NCCC[C@@H]1C(=O)N[C@@H](CCCN=C(N)N)C(=O)N[C@@H](Cc2ccc3ccccc3c2)C(=O)NCC(=O)N[C@H](Cc2ccc(O)cc2)C(=O)N1C` registered an IC50 of 8 nM. The result for `CN1C(=O)[C@@H](Cc2ccc(O)cc2)NC(=O)CNC(=O)[C@H](Cc2ccc3ccccc3c2)NC(=O)[C@H](CCCNC(=N)N)NC(=O)[C@H]1CCCNC(=O)CNC(=O)CCC(=O)NCC(=O)NCCC[C@@H]1C(=O)N[C@@H](CCCNC(=N)N)C(=O)N[C@@H](Cc2ccc3ccccc3c2)C(=O)NCC(=O)N[C@H](Cc2ccc(O)cc2)C(=O)N1C` reads 6 nM; that for `CN1C(=O)[C@@H](Cc2ccc(O)cc2)NC(=O)CNC(=O)[C@H](Cc2ccc3ccccc3c2)NC(=O)[C@H](CCCNC(=N)N)NC(=O)[C@H]1CCCNC(=O)CNC(=O)CCCC(=O)NCC(=O)NCCC[C@@H]1C(=O)N[C@@H](CCCNC(=N)N)C(=O)N[C@@H](Cc2ccc3ccccc3c2)C(=O)NCC(=O)N[C@H](Cc2ccc(O)cc2)C(=O)N1C`, 14 nM; that for `CN1C(=O)[C@@H](Cc2ccc(O)cc2)NC(=O)CNC(=O)[C@H](Cc2ccc3ccccc3c2)NC(=O)[C@H](CCCNC(=N)N)NC(=O)[C@H]1CCCNC(=O)C[C@H](NC(=O)CCCCCNC(=O)CN1CCN(CC(=O)O)CCN(CC(=O)O)CCN(CC(=O)O)CC1)C(=O)NCCC[C@@H]1C(=O)N[C@@H](CCCNC(=N)N)C(=O)N[C@@H](Cc2ccc3ccccc3c2)C(=O)NCC(=O)N[C@H](Cc2ccc(O)cc2)C(=O)N1C`, 98 nM. In the case of `CN1C(=O)[C@@H](Cc2ccc(O)cc2)NC(=O)CNC(=O)[C@H](Cc2ccc3ccccc3c2)NC(=O)[C@H](CCCNC(=N)N)NC(=O)[C@H]1CCCNC(=O)CC(CC(=O)NCCC[C@@H]1C(=O)N[C@@H](CCCNC(=N)N)C(=O)N[C@@H](Cc2ccc3ccccc3c2)C(=O)NCC(=O)N[C@H](Cc2ccc(O)cc2)C(=O)N1C)NC(=O)CCCCCNC(=O)CN1CCN(CC(=O)O)CCN(CC(=O)O)CCN(CC(=O)O)CC1` (stereo partly drawn) it was 31 nM; in that of `CN1C(=O)[C@@H](Cc2ccc(O)cc2)NC(=O)CNC(=O)[C@H](Cc2ccc3ccccc3c2)NC(=O)[C@H](CCCNC(=N)N)NC(=O)[C@H]1CCCNC(=O)CNC(=O)C[C@H](NC(=O)CCCCCNC(=O)CN1CCN(CC(=O)O)CCN(CC(=O)O)CCN(CC(=O)O)CC1)C(=O)NCC(=O)NCCC[C@@H]1C(=O)N[C@@H](CCCNC(=N)N)C(=O)N[C@@H](Cc2ccc3ccccc3c2)C(=O)NCC(=O)N[C@H](Cc2ccc(O)cc2)C(=O)N1C`, 39 nM; in that of `CN1C(=O)[C@@H](Cc2ccc(O)cc2)NC(=O)CNC(=O)[C@H](Cc2ccc3ccccc3c2)NC(=O)[C@H](CCCN=C(N)N)NC(=O)[C@H]1CCCNC(=O)CNC(=O)CC(CC(=O)NCC(=O)NCCC[C@@H]1C(=O)N[C@@H](CCCN=C(N)N)C(=O)N[C@@H](Cc2ccc3ccccc3c2)C(=O)NCC(=O)N[C@H](Cc2ccc(O)cc2)C(=O)N1C)NC(=O)CCCCCNC(=O)CN1CCN(CC(=O)O)CCN(CC(=O)O)CCN(CC(=O)O)CC1`, 17 nM. `CN1C(=O)[C@@H](Cc2ccc(O)cc2)NC(=O)CNC(=O)[C@H](Cc2ccc3ccccc3c2)NC(=O)[C@H](CCCN=C(N)N)NC(=O)[C@H]1CCCNC(=O)CCCCC(=O)NCCC[C@@H]1C(=O)N[C@@H](CCCN=C(N)N)C(=O)N[C@@H](Cc2ccc3ccccc3c2)C(=O)NCC(=O)N[C@H](Cc2ccc(O)cc2)C(=O)N1C` (I: cyclo([2Nal]G[dY][dNMeOrn]R) / II: cyclo([2Nal]G[dY][dNMeOrn]R); linker I:4-II:4 via Adipoyl): the IC50 was found to be 4 nM. Against the preceding molecule, the IC50 is about 4.2-fold lower.

Molecule `CN1C(=O)[C@@H](Cc2ccc(O)cc2)NC(=O)CNC(=O)[C@H](Cc2ccc3ccccc3c2)NC(=O)[C@H](CCCNC(=N)N)NC(=O)[C@H]1CCCNC(=O)CCCCCCCCCCCCCCC(=O)NCCC[C@@H]1C(=O)N[C@@H](CCCNC(=N)N)C(=O)N[C@@H](Cc2ccc3ccccc3c2)C(=O)NCC(=O)N[C@H](Cc2ccc(O)cc2)C(=O)N1C` (I: cyclo([2Nal]G[dY][dNMeOrn]R) / II: cyclo([2Nal]G[dY][dNMeOrn]R); linker I:4-II:4 via C16 diacid) displayed an IC50 of 33 nM. This IC50 lies about 8.2-fold higher than the previous one. The result for `CN1C(=O)[C@@H](Cc2ccc(O)cc2)NC(=O)CNC(=O)[C@H](Cc2ccc3ccccc3c2)NC(=O)[C@H](CCCNC(=N)N)NC(=O)[C@H]1CCCNC(=O)CCCC(=O)NCCC[C@@H]1C(=O)N[C@@H](CCCNC(=N)N)C(=O)N[C@@H](Cc2ccc3ccccc3c2)C(=O)NCC(=O)N[C@H](Cc2ccc(O)cc2)C(=O)N1C` (I: cyclo([2Nal]G[dY][dNMeOrn]R) / II: cyclo([2Nal]G[dY][dNMeOrn]R); linker I:4-II:4 via Glutaryl) reads 4 nM. In the case of `CN1C(=O)[C@@H](Cc2ccc(O)cc2)NC(=O)CNC(=O)[C@H](Cc2ccc3ccccc3c2)NC(=O)[C@H](CCCN=C(N)N)NC(=O)[C@H]1CCCNC(=O)CCCCCCCCC(=O)NCCC[C@@H]1C(=O)N[C@@H](CCCN=C(N)N)C(=O)N[C@@H](Cc2ccc3ccccc3c2)C(=O)NCC(=O)N[C@H](Cc2ccc(O)cc2)C(=O)N1C` (I: cyclo([2Nal]G[dY][dNMeOrn]R) / II: cyclo([2Nal]G[dY][dNMeOrn]R); linker I:4-II:4 via Sebacoyl) it was 2 nM; in that of `CN1C(=O)[C@@H](Cc2ccc(O)cc2)NC(=O)CNC(=O)[C@H](Cc2ccc3ccccc3c2)NC(=O)[C@H](CCCNC(=N)N)NC(=O)[C@H]1CCCNC(=O)CCCCCCC(=O)NCCC[C@@H]1C(=O)N[C@@H](CCCNC(=N)N)C(=O)N[C@@H](Cc2ccc3ccccc3c2)C(=O)NCC(=O)N[C@H](Cc2ccc(O)cc2)C(=O)N1C` (I: cyclo([2Nal]G[dY][dNMeOrn]R) / II: cyclo([2Nal]G[dY][dNMeOrn]R); linker I:4-II:4 via Suberoyl), 3 nM; in that of `CN1C(=O)[C@@H](Cc2ccc(O)cc2)NC(=O)CNC(=O)[C@H](Cc2ccc3ccccc3c2)NC(=O)[C@H](CCCNC(=N)N)NC(=O)[C@H]1CCCNC(=O)CCC(=O)NCCC[C@@H]1C(=O)N[C@@H](CCCNC(=N)N)C(=O)N[C@@H](Cc2ccc3ccccc3c2)C(=O)NCC(=O)N[C@H](Cc2ccc(O)cc2)C(=O)N1C` (I: cyclo([2Nal]G[dY][dNMeOrn]R) / II: cyclo([2Nal]G[dY][dNMeOrn]R); linker I:4-II:4 via Suc), 12 nM.
